The list is not random: actives were taken first. Their share in the collection is about 3.5%.
RGS4 pot = potentiators or activators of RGS4; HEK293 M3R/inducible RGS4, carbachol calcium flux Fluo4; active compounds read low; B-score at 10 µM; hit rate 0.92% among 310,000; AID 463111;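 active = B-score of the integrated calcium signal more than 4 SD below the library mean, with starting fluorescence not abnormally high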;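 note: negative B-score means reduced calcium response which marks RGS4 activation or potentiation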
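Material: Inducible-RGS4 HEK293 cells carrying M3 receptor; also added: carbachol at ECmax as muscarinic agonist stimulus; incubation: compound preincubation 20 min at room temperature before agonist; signal: Fluo4-AM (2 µM) calcium-flux fluorescence, kinetic read; measure: integrated calcium ratio converted to B score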
RGS4 block = human RGS4 inhibition; hit rate 0.45% among 310,000; B-score at 10 µM; HEK293 M3R/RGS4 inducible, Fluo-4 calcium flux; active compounds read high; triggered by carbachol at its EC20; P49798;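 active = B-score, a plate-corrected calcium signal, over three deviations above library mean, with baseline fluorescence within five deviations of library mean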;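 note: RGS4 expression induced by doxycycline in cells with stable M3 receptor; B-score is computed from the integrated fluorescence ratio over baseline after carbachol; higher B-score means a larger calcium signal and so more RGS4 inhibition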
Target sequence (P49798 whole entry, looked up): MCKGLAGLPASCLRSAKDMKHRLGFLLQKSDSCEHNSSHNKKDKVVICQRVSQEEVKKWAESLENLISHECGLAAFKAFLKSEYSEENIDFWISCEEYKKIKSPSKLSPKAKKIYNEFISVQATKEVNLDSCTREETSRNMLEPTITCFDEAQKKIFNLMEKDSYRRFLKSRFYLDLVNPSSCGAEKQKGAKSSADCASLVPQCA
MrgX1 ag = human MrgX1 receptor agonism, primary screen; MrgX1-HEK293 cells, Fluo-4 calcium fluorescence, agonist mode; active compounds read high; B-score at 10 µM; hit rate 0.44% among 310,000; AID 588627;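 active = calcium response B-score plate-corrected fluorescence ratio at least 3 library SD, with starting fluorescence B-score inside 5 SD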
Target sequence (Q96LB2 whole entry, looked up): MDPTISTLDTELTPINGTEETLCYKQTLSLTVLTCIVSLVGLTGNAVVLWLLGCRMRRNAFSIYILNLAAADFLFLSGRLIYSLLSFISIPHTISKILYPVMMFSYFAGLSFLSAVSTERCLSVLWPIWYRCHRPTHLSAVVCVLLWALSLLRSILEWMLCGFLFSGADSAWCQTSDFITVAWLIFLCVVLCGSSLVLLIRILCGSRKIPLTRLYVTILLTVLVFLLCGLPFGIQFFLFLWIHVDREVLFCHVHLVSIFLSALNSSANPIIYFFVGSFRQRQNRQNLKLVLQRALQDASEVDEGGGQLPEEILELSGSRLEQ
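Material: MrgX1-expressing HEK293 cells; input: 15,000 cells per well; doses: test compound given as first of three sequential additions; schedule: overnight plating before 1 h dye loading; technique: Fluo-4 NW calcium-flux fluorescence, kinetic read; evaluation: baseline-normalised fluorescence change ratio, B-scored; control set: plate-wise positive and negative controls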
MrgX1 antag = antagonists of human MrgX1 receptor | MRGX1-HEK293 calcium flux, Fluo-4, BAM8-22 antagonism; active compounds read low | B-score at 10 µM | hit rate 1.3% among 310,000 | AID 588676;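 active = calcium-response B-score plate-corrected more than 3 library SD below zero, starting fluorescence within 5 deviations, no agonist response on first addition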;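 note: peak minus trough fluorescence over baseline after final BAM8-22 challenge near maximal dose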
MrgX1 allo act = human MrgX1 positive allosteric modulation, primary screen; Q96LB2; MrgX1-HEK293, Fluo-4 calcium flux, FDSS; active compounds read high; B-score at 10 µM; hit rate 0.63% among 310,000;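 active = plate-corrected calcium response at least 3 library SD above typical, normal starting fluorescence, not activating the receptor alone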;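 note: compound read alongside a low EC10 to EC30 dose of BAM8-22 agonist; peak minus trough fluorescence over baseline measured at the second addition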
RGS4 block valid = RGS4 inhibitor validation; shares compounds with RGS4 block; HEK293 M3R/RGS4, carbachol calcium Fluo-4 fluorescence; carbachol added at its EC20; 0 = buffer wells, 100 = carbachol control; calcium response, % at 10 µM; hit rate 65% among 1,700;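 active = duplicate-averaged calcium response above the buffer-only control mean plus 5 SD of those controls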;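 note: integrated fluorescence ratio F max minus min over baseline F0; higher response in RGS4-induced cells means RGS4 inhibition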
RGS4 uninduced = checks RGS4 inhibitor effects in non-induced HEK293 M3R cells; carbachol calcium Fluo-4; submaximal (EC20) carbachol stimulus; buffer wells 0%, carbachol control wells 100%; activity (percent), % at 10 µM; shares compounds with RGS4 block; hit rate 20% among 1,900; call rule not given here;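 note: RGS4 induction absent so cells express M3R without RGS4; higher means more calcium signal and flags a non-specific hit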
RGS4 inh ctr2 = second RGS4 inhibitor counter-screen in uninduced cells lacking carbachol. shares compounds with RGS4 block. HEK293 M3R/RGS4 non-induced, Fluo-4 calcium, no carbachol; normalised: buffer wells 0%, carbachol wells 100%. calcium response (agonist-mode artifact), % at 10 µM. hit rate 22% among 1,900. AID 493001;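 active = duplicate-averaged calcium rise in uninduced cells above buffer wells' mean plus 5 SD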
Large screens that a line does not name were inactive (follow-up assays come after a bar, where shown).

O=C(c1cc2cc(Br)ccc2s1)N1CCOCC1	none
CCOc1ccc(C(=O)CC(Sc2ccc(C)cc2)C(=O)O)cc1 (stereo not drawn)	none | RGS4 block valid inactive | RGS4 uninduced inactive | RGS4 inh ctr2 inactive
O=C(N/N=C/c1c[nH]c2ccccc12)C1CC1c1ccccc1 (stereo not drawn)	RGS4 block 5.6 | RGS4 block valid 9.5% | RGS4 uninduced 36% | RGS4 inh ctr2 11%
COCCNC(=O)C1(C)C=CC2(CCCCC2)N1C(=O)c1ccccc1 (stereo not drawn)	none
CCOc1cccc(-c2c(C(=O)N/N=C/c3cccs3)nnn2-c2nonc2N)c1	RGS4 block 5.6 | RGS4 block valid 30% | RGS4 uninduced inactive | RGS4 inh ctr2 inactive
Cc1ccc(C2C(C#N)=C3N=C(N)c4ccccc4N3C3=C2C(=O)CCC3)cc1 (stereo not drawn)	none | RGS4 uninduced inactive | RGS4 inh ctr2 inactive
O=C(Nc1nc(-c2ccc(Oc3ccccc3)cc2)cs1)C1=COCCO1	RGS4 block 21 | RGS4 block valid 32% | RGS4 uninduced 42% | RGS4 inh ctr2 inactive
CCOc1cc(/C=C2/C(=N)N3OC(C)=CC3=NC2=O)ccc1OC(=O)c1ccco1	none
O=S(=O)(c1cccs1)N1CCC(CO)(Cc2ccc(Cl)cc2)CC1	none
N#C/C(=C\c1ccc([N+](=O)[O-])cc1)c1nc(C2CC2)cs1	RGS4 block 12.8 | RGS4 block valid inactive | RGS4 uninduced inactive | RGS4 inh ctr2 56.0%
COc1cc(/C=C2\C(=O)NN(c3ccccc3)C2=O)ccc1OCC(N)=O	none
O=C(Cc1cccs1)Nc1nnc(SCC(=O)N2CCCCC2)s1	none
Cc1ccc(S(=O)(=O)CCC(=O)NCCc2ccc(Cl)cc2)cc1	none
CCCCN(C(=O)C1CC(=O)N(CCc2ccc(OC)c(OC)c2)C1)c1c(N)n(CCCC)c(=O)[nH]c1=O (stereo not drawn)	none
CCN(CC)c1ccc(-c2sc(Nc3ccccc3)n[n+]2-c2ccc(F)cc2)cc1	none
Cc1ccc(S(=O)(=O)N2CCN(CC(=O)N(CC(C)C)c3c(N)n(CC(C)C)c(=O)[nH]c3=O)CC2)c(C)c1	none
COc1cc(SC)ccc1C(=O)OCC(=O)NCCC1=CCCCC1	none
O=C(Nc1cccc(F)c1)/C(=C\c1cccnc1)NC(=O)c1ccco1	none
O=C1c2ccccc2NC(c2ccc(-c3ccc(Br)cc3)o2)N1O (stereo not drawn)	none
CCNC(=O)COc1ccc(/C=C2\COc3ccccc3C2=O)cc1OC	none
CCn1c(C)c(CS(=O)(=O)c2ccccc2)[nH]c1=O	RGS4 block 6.7 | RGS4 block valid 24% | RGS4 uninduced inactive | RGS4 inh ctr2 7.0%
COc1ccc(N2CC(C(=O)N/N=C/c3cc([N+](=O)[O-])ccc3O)CC2=O)cc1 (stereo not drawn)	RGS4 block 5 | RGS4 block valid 5.0% | RGS4 uninduced inactive | RGS4 inh ctr2 inactive
C[N+]1(C)CCC(=C(c2ccccc2)c2ccccc2)CC1	none (no result: RGS4 pot, RGS4 block)
CC(C)Cc1ccc(C(C)C(=O)N2CCOCC2)cc1 (stereo not drawn)	none
CN(C)c1ccc(CN(C(=O)c2ccccc2Br)C2CCS(=O)(=O)C2)cc1 (stereo not drawn)	none
CS(=O)(=O)n1nc(OC(=O)c2cc(Br)ccc2Cl)cc1N	none
Cc1ccc(-c2ccc(C(=O)NCc3ccccc3)o2)c2ccccc12	RGS4 block 7 | RGS4 block valid inactive | RGS4 uninduced inactive | RGS4 inh ctr2 inactive
N#C/C(=C\c1ccc(F)cc1)c1nc(-c2ccco2)cs1	none
Cc1ccc(CN(Cc2cc3cc4c(cc3[nH]c2=O)OCCO4)Cc2nnnn2Cc2ccco2)cc1	RGS4 block 12 | RGS4 block valid inactive | RGS4 uninduced inactive | RGS4 inh ctr2 16%
CCOC(=O)c1c(-c2ccccc2)csc1NC(=O)CSc1nc(C)cc(C)n1	none | RGS4 block valid inactive | RGS4 uninduced inactive | RGS4 inh ctr2 inactive
CC(C)(C)n1nnnc1C(c1ccccc1F)N(Cc1ccco1)CC1CCCO1 (stereo not drawn)	none
CC(=C/C(=O)O)/C=C/c1ccco1	RGS4 block 5.4 | RGS4 block valid 7.0% | RGS4 uninduced inactive | RGS4 inh ctr2 inactive
O=C1NN(c2ccccc2)C(=O)/C1=C/c1ccc(Sc2cccc3ccccc23)o1	RGS4 block 12 | RGS4 block valid inactive | RGS4 uninduced inactive | RGS4 inh ctr2 inactive
Cc1[nH]n(-c2c(Cl)cc(Cl)cc2Cl)c(=O)c1C=Nc1ccc(S(=O)(=O)N2CCOCC2)cc1	none | RGS4 block valid inactive | RGS4 uninduced inactive | RGS4 inh ctr2 inactive
Cc1ccc(NC(=O)CN(C)C(=O)c2cccnc2Nc2cccc(C(F)(F)F)c2)cc1	RGS4 block 6.8 | RGS4 block valid 18% | RGS4 uninduced inactive | RGS4 inh ctr2 inactive
Nc1cccn2c(-c3ccc(Cl)cc3)cnc12	none
COc1ccc(-c2csc(NC3OC(=O)c4c3ccc(OC)c4OC)n2)cc1OC (stereo not drawn)	RGS4 block 11 | RGS4 block valid 44% | RGS4 uninduced inactive | RGS4 inh ctr2 inactive
COc1ccc(NCc2nnc(SCc3ccc(Cl)cc3)n2-c2ccccc2)cc1	RGS4 block 8 | RGS4 block valid 62% | RGS4 uninduced 40% | RGS4 inh ctr2 38%
COc1ccc(-c2noc(CCC(=O)N3CCC(C)CC3)n2)cc1	none
CSc1nc(SCC(=O)NCc2ccco2)c2c3c(sc2n1)CN(C)CC3	none
Cc1ccc(OCc2cc(C(=O)N(C)Cc3cnc4ccccn34)no2)cc1C	none
COc1ccc(Nc2nnc(-c3ccccc3)c3ccccc23)cc1C(=O)N1CCCCC1	RGS4 block 5 | RGS4 block valid 148.0% | RGS4 uninduced 88.0% | RGS4 inh ctr2 inactive
CC(=O)N(c1ccc(Cl)cc1)c1cn(C(C)=O)c2ccccc12	none
Cc1cc(OC(=O)c2cc([N+](=O)[O-])ccc2Cl)c([N+](=O)[O-])c(=O)[nH]1	none
O=C(CN(C(=O)CNS(=O)(=O)c1ccc(F)cc1)c1ccccc1F)NCc1ccco1	RGS4 block 4.92 | RGS4 block valid inactive | RGS4 uninduced inactive | RGS4 inh ctr2 inactive
O=c1[nH]c(Cc2ccccc2)nc2c1oc1ccccc12	none

Assay outcomes as filed in PubChem.
